Screens as filed in PubChem BioAssay.
In the library only some 3.7% were active in any assay of this set; here they are far more common.
Kir21 inh = inhibitors of mouse Kir2.1 inward-rectifier potassium channel. AID 1672, 2009. B-score at 10 µM. HEK293-Kir2.1, FluxOR thallium flux fluorescence; hits give low values. 310,000 tested, 0.85% active. Inward rectifier potassium channel 2 (Mus musculus), P35561;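 active = fluorescence ratio B-score at or below minus 3 SD of library scores, with starting-brightness B-score within 2 SD, cut at about -4.2 in these data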;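 also: channel flux triggered by added potassium and thallium sulfate stimulus; B-score of peak minus minimum fluorescence over baseline after thallium stimulus; more negative B-score means stronger Kir2.1 block with less thallium influx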
KCNK3 block = human KCNK3 channel inhibitors, primary screen, CHO cells, FluxOR thallium flux, B-score. 340,000 tested, 0.84% active. B-score at 10 µM. Potassium channel subfamily K member 3 (Homo sapiens), O14649. FluxOR fluorescence; hits give low values. AID 602410, 2012;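 active = B-score under library mean minus 4 SD, starting fluorescence ratio at most library mean plus 5 SD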;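 also: more negative B-score means stronger inhibition of thallium flux through KCNK3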
KCNQ1 act = potentiators or activators of KCNQ1 channel, primary screen, cell-based, thallium flux, high-throughput; Potassium voltage-gated channel subfamily KQT member 1 (Homo sapiens), P51787; CHO-K1 KCNQ1, thallium flux FluxOR fluorescence; hits give high values; B-score at 10 µM; 310,000 tested, 0.35% active; AID 2648, 2010;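 active = fluorescence ratio B-score, a plate-corrected score, at least three library SD, with initial intensity B-score within 5 SD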
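assay system = CHO-K1 cells stably expressing KCNQ1 | medium = assay buffer, equal DMSO in all wells | timing = 37 °C overnight plating, 90-min dark dye load, 20-min compound pretreatment | measured by = kinetic FluxOR thallium fluorescence, 10-s 1-Hz baseline, 110-s post-stimulus read | measure = fluorescence change relative to baseline, converted to B score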
KCNQ1 block = inhibitors of human KCNQ1 channel, primary screen, cell-based, thallium flux, high-throughput. B-score at 10 µM. Potassium voltage-gated channel subfamily KQT member 1 (Homo sapiens), P51787. 310,000 tested, 1.3% active. CHO-K1 KCNQ1, FluxOR thallium flux fluorescence; hits give high values. AID 2642, 2010;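 active = compounds whose thallium flux B-score, printed positive for inhibition, exceeds three library SD while starting fluorescence stays within three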;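 also: channel opened by potassium depolarization with thallium stimulus after 20 min compound exposure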
hERG protect = hERG rescue from dofetilide block, primary screen, cell-based, CHO-hERG, FluxOR thallium flux, dofetilide IC70; Voltage-gated inwardly rectifying potassium channel KCNH2 (Homo sapiens), Q12809; dofetilide IC70 present; activation (rescue from dofetilide block), less the hit threshold, % at 10 µM; 310,000 tested, 0.51% active;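 active = activation above the mean of controls blocked by dofetilide plus 5 SD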;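 also: thallium influx through hERG after potassium depolarization seen as dye fluorescence rise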
Target sequence (Q12809 whole entry, looked up): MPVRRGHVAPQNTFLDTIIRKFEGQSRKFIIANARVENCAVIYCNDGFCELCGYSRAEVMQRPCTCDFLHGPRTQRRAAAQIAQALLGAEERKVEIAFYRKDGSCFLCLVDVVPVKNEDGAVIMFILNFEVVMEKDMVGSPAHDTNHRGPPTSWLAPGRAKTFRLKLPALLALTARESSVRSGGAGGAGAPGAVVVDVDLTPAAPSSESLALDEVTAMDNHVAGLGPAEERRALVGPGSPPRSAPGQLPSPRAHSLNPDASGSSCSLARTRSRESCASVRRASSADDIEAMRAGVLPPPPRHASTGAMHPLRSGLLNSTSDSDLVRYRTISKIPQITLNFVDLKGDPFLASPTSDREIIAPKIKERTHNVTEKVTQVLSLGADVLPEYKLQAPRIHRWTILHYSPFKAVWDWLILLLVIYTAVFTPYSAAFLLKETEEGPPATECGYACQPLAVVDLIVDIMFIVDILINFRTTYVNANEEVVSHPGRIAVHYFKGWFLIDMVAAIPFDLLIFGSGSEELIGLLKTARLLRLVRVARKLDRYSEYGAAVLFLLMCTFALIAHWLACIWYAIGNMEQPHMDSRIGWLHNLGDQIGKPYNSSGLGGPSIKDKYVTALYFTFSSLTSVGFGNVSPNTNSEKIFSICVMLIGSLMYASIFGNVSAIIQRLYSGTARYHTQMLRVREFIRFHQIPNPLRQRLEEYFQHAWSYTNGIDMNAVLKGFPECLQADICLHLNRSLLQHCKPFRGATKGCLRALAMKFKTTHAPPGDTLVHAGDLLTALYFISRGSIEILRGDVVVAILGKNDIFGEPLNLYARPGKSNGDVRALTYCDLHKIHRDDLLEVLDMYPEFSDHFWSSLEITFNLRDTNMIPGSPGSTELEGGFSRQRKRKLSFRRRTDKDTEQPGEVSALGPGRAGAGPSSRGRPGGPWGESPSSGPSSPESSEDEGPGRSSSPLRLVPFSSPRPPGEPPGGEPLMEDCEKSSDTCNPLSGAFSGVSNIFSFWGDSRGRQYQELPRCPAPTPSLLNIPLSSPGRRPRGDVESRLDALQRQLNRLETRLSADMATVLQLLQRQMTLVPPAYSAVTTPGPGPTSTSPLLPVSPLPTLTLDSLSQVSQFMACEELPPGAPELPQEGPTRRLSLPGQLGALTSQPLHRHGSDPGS
KCNK9 block = KCNK9 potassium channel inhibitors, primary screen, HEK293 cells, thallium flux; 310,000 tested, 1.2% active; FluxOR thallium flux fluorescence; hits give low values; AID 488922, 2010; B-score at 10 µM;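 active = ratio B-score over 3 SD below the library mean, with starting fluorescence within 5 SD of its mean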;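 also: negative B-score means less thallium flux so channel inhibition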
KCNQ1 inh valid = KCNQ1 potassium channel inhibitors, confirmation, cell-based, Tl flux, duplicate | shares compounds with KCNQ1 block | KCNQ1 cell line, FluxOR thallium flux fluorescence | inhibition, % at 10 µM | 1,600 tested, 93% active | AID 588353, 2011;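 active = primary screen active, with duplicate mean exceeding buffer control mean plus 3 SD of buffer wells, cut at about 28% in these data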;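 also: 0% = buffer control ratio and 100% = XE991 inhibitor control ratio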
CHO Tl flux = thallium flux effects in parental CHO cells, counter-screen for KCNQ1 inhibitor project, cell-based, Tl flux | parental CHO-K1, FluxOR thallium flux fluorescence ratio; hits give low values; zero means no signal rise above baseline | fluorescence ratio (Tl flux) at 10 µM | AID 588366, 2011 | 1,600 tested, 21% active | shares compounds with KCNQ1 block;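 active = mean of duplicate thallium-flux fluorescence ratios in parental host cells more than 5 SD below the buffer control mean, cut at about 0.38 in these data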;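 also: ratio is peak minus minimum fluorescence divided by baseline fluorescence; actives read low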
KCNQ1 ephys val = KCNQ1 channel inhibitors, confirmation, orthogonal assay, cell-based, automated electrophysiology; shares compounds with KCNQ1 block; KCNQ1-CHO cells, automated patch clamp current; calls only at 10 µM; 490 tested, 20% active; AID 624120, 2012;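 active = KCNQ1 current drop exceeding 3 SD of negative control wells, seen in both duplicate runs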;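 also: steady state current during a 2 s step from -80 to +40 mV; negative values mean current inhibition and positive values mean potentiation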
KCNQ2 spec = KCNQ2 channel inhibition, selectivity assay for KCNQ1 inhibitor project, cell-based; shares compounds with KCNQ1 block; KCNQ2 cells, FluxOR thallium flux fluorescence; inhibition, % at 10 µM; 1,600 tested, 71% active; AID 651746, 2012;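 active = mean percent inhibition of the KCNQ2 thallium signal more than 5 SD above the buffer-only control wells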;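 also: KCNQ2 expressed in CHO cells; 0% = buffer control wells and 100% = XE-991 inhibitor control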
KCNQ1 KCNE1 spec = KCNQ1/KCNE1 channel inhibition, selectivity assay for KCNQ1 inhibitor project, CHO-K1 cells, thallium flux, FluxOR; shares compounds with KCNQ1 block; FluxOR thallium flux fluorescence; inhibition, % at 10 µM; 1,600 tested, 77% active; AID 652147, 2013;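 active = mean percent inhibition of duplicate wells above the buffer-only control mean plus 3 SD of those controls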;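 also: 0% = buffer only wells and 100% = XE-991 inhibitor control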
* = called active by the depositor; i = inactive; x = no result shown; + = active, no number.

SMILES | Kir21 inh | KCNK3 block | KCNQ1 act | KCNQ1 block | hERG protect | KCNK9 block | KCNQ1 inh valid | CHO Tl flux | KCNQ2 spec | KCNQ1 KCNE1 spec | others
CCOc1ccc(-n2c(=S)sc3c(=O)[nH]c(SCC(=O)C(C)(C)C)nc32)cc1 | 1.5 | i | i | 6* | -6 | i | 92* | 0.47 | i | 60%* | KCNQ1 ephys val=+
COc1cc(C)c(NC(=O)C2CCN(S(=O)(=O)c3cccs3)CC2)cc1OC | x | i | x | x | x | x | x | x | x | x
COc1cc(/C=C(\C#N)C(=O)c2c(C)[nH]c3ccccc23)cc(OC)c1OC | 0.88 | i | i | i | -16 | i | x | x | x | x
COc1cccc(OCc2cc(C(=O)N3CCC(c4ccncc4)CC3)no2)c1 | -0.02 | i | i | 8* | -13 | i | 111* | 0.48 | 135%* | 98%* | KCNQ1 ephys val=i
Cc1ccsc1C(=O)OCC(=O)c1cc(C)n(C)c1C | x | i | x | x | x | x | x | x | x | x
CCOC(=O)c1ccc(NC(=O)c2cccc(S(=O)(=O)N3c4ccccc4CC3C)c2)s1 (stereo not given) | -0.06 | i | i | 7* | -11 | i | 89* | 0.47 | i | 110%* | KCNQ1 ephys val=i
CCn1nc(C)c(CNC(=O)c2cc(COc3ccc(F)cc3Cl)on2)c1C | -0.67 | i | i | 8* | -23 | i | 40* | 0.55 | i | i
CC(C)(C)CC(=O)Nc1ccccc1N1CCN(c2ccccc2)CC1 | 1.4 | i | i | i | -8 | i | x | x | x | x
CC1(C)Cc2c(cnn2-c2ccc(F)cc2)C(NC(=O)c2ccoc2)C1 (stereo not given) | 0.94 | i | i | 7* | -13 | i | 72* | 0.42 | i | 93%*
COc1nc(-c2ccccc2)cc(-c2ccc(OC)c(OC)c2)n1 | 0.57 | i | i | 7* | -17 | i | 119* | 0.39 | 110%* | 131%* | KCNQ1 ephys val=i
CCc1ccccc1N1CCN(S(=O)(=O)c2ccc(F)c(C)c2)CC1 | 0.82 | i | i | 7* | -14 | i | 91* | 0.44 | 80%* | 91%* | KCNQ1 ephys val=i
CCOC(=O)[C@H]1[C@H]2COc3ccc(C)cc3[C@@H]2N2C(=O)c3cc(F)c(F)cc3NC(=O)[C@@]12C | x | i | x | x | x | x | x | x | x | x
C=CSc1sc(Cl)c(N2CCOCC2)c1[N+](=O)[O-] | -0.97 | i | i | i | -6 | i | x | x | x | x
COC(=O)CN(c1nc(C)cc(OC)n1)S(=O)(=O)c1ccccc1 | -3.2 | i | i | i | -3 | i | x | x | x | x
CCN(C(=O)COC(=O)CCC(=O)c1cccs1)c1ccccc1 | x | i | x | x | x | x | x | x | x | x
COc1ccc(-c2nc(N3CCCCCC3)sc2C(=O)c2ccccc2)cc1 | -1.1 | i | i | 7* | -16 | i | 56* | 0.43 | 105%* | 86%*
